Source: ChEMBL document CHEMBL3779881, “Property Focused Structure-Based Optimization of Small Molecule Inhibitors of the Protein-Protein Interaction between Menin and Mixed Lineage Leukemia (MLL)” (J Med Chem, 2016)
Activity calls are given as the source filed them. No cut-off for these calls is given here.

Columns and labels:
MV4-11 [1] = assay: Growth inhibition of human MV4-11 after 7 days by MTT assay; format: functional; conditions: MV4-11, 168 h
Method in brief: (§1)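 Cells in RPMI-1640/10% FBS/pen-strep/NEAA, seeded at 1×10^5/mL (MOLM-13, MV4;11) or 2×10^5/mL (HL-60), treated with compound or 0.25% DMSO for 7 days at 37 °C. Medium changed on day 4 with cell density reset and compound resupplied. MTT absorbance read at 570 nm; 2–3 experiments in quadruplicate, mean ± SD.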

Mus musculus [2] = assay: Cmax in C57BL/6 mouse plasma at 30 mg/kg, po after 24 hrs by LC-MS/MS analysis; format: ADME, organism-based; design: dose 30 mg/kg, route oral; conditions: in vivo
Method in brief: (§2)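 Female C57BL/6 mice dosed iv at 15 mg/kg or orally at 30 mg/kg in 25% DMSO/25% PEG-400/50% PBS (v/v). Serial 50 μL blood samples collected over 24 h (8 h in one experiment), spun to plasma; concentrations by validated LC-MS/MS in positive-ion MRM mode; parameters from noncompartmental analysis.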

Plasma = assay: Drug metabolism in C57BL/6 mouse plasma assessed as glucuronidation at 15 mg/kg, iv after 24 hrs by LC-MS/MS analysis; format: ADME, organism-based; conditions: in vivo
Method in brief: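 Female C57BL/6 mice given 15 mg/kg iv in 25% DMSO/25% PEG-400/50% PBS; serial plasma samples analysed by the same LC-MS/MS procedure as the PK work to detect glucuronide conjugates.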

[3] = molecular target: T1, Menin/Histone-lysine N-methyltransferase 2A (Mus musculus) (UniProt O88559+P55200); assay: Inhibition of menin-MLL interaction in MLL-AF9 transformed mouse bone marrow cells assessed as induction of cell differentiation measured as multilobed nuclei at 0.5 uM after 7 days by Cytospin/Wright-Giemsa staining assay
T1 sequence (O88559 whole entry, looked up): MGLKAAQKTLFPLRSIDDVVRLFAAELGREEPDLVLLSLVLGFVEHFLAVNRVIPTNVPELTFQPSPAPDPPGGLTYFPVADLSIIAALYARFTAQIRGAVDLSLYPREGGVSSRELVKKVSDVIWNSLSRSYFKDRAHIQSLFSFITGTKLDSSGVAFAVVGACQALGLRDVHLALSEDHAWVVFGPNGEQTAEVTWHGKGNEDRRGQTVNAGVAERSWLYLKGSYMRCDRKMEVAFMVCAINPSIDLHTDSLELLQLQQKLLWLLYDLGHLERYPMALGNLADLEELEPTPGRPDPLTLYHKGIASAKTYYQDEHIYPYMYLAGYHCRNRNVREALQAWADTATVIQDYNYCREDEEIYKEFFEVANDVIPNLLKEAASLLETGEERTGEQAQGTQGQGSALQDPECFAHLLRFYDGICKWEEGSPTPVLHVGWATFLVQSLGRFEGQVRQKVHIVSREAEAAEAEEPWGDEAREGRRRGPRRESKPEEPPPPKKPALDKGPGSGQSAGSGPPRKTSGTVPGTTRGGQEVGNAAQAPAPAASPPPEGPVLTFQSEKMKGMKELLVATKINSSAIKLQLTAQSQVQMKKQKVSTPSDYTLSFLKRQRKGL
T1 sequence (P55200 whole entry, looked up): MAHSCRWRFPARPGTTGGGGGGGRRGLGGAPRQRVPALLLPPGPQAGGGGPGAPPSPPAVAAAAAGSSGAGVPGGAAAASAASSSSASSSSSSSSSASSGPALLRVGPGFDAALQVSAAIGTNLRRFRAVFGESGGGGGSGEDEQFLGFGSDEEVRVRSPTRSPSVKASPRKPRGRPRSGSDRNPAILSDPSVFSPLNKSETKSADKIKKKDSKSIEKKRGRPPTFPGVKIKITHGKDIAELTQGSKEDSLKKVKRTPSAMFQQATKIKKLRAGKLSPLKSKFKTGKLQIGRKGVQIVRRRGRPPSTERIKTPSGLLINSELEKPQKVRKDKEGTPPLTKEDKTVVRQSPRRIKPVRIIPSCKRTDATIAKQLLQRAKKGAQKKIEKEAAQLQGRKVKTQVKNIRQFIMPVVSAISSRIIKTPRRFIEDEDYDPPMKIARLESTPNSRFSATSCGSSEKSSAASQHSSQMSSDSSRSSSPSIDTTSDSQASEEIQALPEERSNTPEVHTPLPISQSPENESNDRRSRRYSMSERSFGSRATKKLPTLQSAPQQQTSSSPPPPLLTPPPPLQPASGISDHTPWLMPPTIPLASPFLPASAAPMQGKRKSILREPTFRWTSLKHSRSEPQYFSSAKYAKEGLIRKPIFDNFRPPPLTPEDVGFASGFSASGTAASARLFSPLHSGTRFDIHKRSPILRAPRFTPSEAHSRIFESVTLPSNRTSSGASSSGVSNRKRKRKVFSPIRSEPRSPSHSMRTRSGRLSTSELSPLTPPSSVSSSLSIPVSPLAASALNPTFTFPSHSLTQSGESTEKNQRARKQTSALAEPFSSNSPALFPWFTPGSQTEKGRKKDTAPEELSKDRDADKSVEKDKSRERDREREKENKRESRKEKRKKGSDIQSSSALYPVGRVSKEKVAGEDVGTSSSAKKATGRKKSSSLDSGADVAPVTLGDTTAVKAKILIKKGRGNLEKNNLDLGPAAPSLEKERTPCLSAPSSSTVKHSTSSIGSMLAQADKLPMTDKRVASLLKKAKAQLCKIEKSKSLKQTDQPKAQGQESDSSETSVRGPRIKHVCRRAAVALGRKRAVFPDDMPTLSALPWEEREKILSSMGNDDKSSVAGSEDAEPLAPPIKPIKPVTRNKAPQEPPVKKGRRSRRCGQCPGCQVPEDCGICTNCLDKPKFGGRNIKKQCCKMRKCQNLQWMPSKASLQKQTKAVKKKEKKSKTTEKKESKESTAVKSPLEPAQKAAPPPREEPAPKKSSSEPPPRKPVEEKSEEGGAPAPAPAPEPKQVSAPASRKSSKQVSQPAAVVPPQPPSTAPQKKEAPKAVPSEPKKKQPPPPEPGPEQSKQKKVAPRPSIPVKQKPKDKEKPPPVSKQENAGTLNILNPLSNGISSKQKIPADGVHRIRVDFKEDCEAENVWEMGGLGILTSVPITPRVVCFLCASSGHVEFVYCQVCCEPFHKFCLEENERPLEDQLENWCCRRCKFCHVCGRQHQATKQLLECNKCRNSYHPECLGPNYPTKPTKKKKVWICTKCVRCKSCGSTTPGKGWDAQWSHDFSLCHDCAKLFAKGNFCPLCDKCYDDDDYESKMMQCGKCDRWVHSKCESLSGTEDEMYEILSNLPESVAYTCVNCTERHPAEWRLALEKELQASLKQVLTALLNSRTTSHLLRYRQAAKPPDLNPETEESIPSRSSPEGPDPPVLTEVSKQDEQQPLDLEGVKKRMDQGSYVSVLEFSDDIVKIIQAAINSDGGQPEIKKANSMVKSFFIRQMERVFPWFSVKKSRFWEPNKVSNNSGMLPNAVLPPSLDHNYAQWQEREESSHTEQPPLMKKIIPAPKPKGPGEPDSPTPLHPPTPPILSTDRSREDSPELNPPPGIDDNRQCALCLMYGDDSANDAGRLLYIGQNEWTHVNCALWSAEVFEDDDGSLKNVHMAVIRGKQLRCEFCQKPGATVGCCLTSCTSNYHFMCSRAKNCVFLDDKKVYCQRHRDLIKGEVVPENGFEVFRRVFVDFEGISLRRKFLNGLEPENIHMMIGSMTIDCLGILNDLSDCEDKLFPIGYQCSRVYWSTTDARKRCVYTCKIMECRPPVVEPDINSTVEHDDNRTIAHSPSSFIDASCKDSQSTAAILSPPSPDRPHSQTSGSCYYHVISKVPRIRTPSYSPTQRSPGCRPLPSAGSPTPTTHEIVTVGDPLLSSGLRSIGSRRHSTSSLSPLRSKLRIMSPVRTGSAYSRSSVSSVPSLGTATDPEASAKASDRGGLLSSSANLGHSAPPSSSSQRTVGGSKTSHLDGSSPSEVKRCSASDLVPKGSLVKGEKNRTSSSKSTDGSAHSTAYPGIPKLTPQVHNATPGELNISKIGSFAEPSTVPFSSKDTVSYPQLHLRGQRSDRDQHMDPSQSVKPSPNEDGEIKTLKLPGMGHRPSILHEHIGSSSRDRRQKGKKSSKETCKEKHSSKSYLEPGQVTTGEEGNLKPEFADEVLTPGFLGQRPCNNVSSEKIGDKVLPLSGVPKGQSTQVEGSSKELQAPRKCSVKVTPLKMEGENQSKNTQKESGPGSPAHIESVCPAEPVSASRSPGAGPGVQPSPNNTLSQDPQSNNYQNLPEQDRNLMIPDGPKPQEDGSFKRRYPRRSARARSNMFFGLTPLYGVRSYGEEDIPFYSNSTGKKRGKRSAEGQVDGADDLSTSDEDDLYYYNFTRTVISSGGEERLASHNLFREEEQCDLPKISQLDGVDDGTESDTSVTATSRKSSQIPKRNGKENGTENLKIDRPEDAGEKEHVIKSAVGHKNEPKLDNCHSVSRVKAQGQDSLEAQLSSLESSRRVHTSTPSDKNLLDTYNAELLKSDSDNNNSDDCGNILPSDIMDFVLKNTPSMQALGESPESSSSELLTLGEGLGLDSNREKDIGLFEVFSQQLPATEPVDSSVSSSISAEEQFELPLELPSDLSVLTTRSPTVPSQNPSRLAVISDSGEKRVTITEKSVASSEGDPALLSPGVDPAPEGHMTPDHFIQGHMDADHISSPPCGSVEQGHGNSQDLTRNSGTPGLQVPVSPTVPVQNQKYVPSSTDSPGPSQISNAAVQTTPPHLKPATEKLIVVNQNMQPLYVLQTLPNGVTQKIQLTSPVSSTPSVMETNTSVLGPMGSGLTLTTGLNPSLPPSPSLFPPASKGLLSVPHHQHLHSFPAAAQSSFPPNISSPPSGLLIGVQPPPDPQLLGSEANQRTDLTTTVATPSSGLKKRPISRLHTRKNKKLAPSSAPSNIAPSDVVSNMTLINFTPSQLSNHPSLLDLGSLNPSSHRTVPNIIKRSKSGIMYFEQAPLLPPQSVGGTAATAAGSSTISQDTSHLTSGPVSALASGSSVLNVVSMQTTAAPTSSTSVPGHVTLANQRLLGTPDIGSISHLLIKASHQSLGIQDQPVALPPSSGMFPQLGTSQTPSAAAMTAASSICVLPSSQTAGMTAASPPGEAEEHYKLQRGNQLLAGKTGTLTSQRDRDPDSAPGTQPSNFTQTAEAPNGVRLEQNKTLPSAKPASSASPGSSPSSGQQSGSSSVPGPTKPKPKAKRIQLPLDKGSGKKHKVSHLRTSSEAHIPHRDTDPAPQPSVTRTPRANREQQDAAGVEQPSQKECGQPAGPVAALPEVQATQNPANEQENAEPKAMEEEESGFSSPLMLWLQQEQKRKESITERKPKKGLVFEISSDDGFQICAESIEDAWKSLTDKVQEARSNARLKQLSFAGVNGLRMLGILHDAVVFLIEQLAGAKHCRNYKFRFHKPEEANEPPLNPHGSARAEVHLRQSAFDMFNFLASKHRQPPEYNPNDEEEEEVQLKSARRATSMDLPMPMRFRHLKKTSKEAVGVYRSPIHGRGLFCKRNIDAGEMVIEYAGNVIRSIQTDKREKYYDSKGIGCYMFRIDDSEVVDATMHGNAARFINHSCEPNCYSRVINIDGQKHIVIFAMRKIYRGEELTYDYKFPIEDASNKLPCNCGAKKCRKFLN
Method in brief: (§3)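 MLL-AF9 transduced mouse bone marrow cells seeded at 3×10^5/mL, treated with compound or 0.25% DMSO at 37 °C, 5% CO2 for 7 days; cytospins stained with Wright–Giemsa and scored for morphology.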

[4] = Clearance in C57BL/6 mouse at 15 mg/kg, iv after 24 hrs by LC-MS/MS analysis; format: ADME, organism-based; conditions: in vivo; method in brief: as §2
[5] = Growth inhibition of Hoxa9/Meis1 transformed mouse bone marrow cells after 7 days by MTT assay; format: functional; conditions: Bone marrow cell, 168 h
[6] = molecular target: T1, Menin/Histone-lysine N-methyltransferase 2A (Mus musculus); assay: Inhibition of menin-MLL interaction in MLL-AF9 transformed mouse bone marrow cells assessed as downregulation of Hoxa9 expression level at 100 nM after 6 days by qRT-PCR analysis
Method in brief: (§4)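 MLL-AF9 transformed murine bone marrow cells treated 6 days, then qRT-PCR. Hoxa9 and Meis1 normalised to β-actin; Itgam normalised to 18S rRNA; each referenced to DMSO-treated cells; mean ± SD, n = 2.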

[7] = Growth inhibition of MLL-AF9 transformed mouse bone marrow cells after 7 days by MTT assay; format: functional; conditions: Bone marrow cell, 168 h
MV4-11 [8] = assay: Antitumor activity against human MV4-11 cells xenografted in CB17 SCID mouse assessed as tumor growth inhibition at 45 mg/kg, ip qd administered for 2 weeks; format: functional; conditions: MV4-11, ip, 336 h, read-out: TGI
Method in brief: (§5)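 MV4;11 cells in serum-free medium mixed 1:1 with Matrigel; 5×10^6 cells injected subcutaneously into the right flank of female mice aged 4–6 weeks. Dosing began at ~100 mm³ tumours; mice randomised, once-daily ip injections of vehicle or compound for 2 weeks.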

[9] = molecular target: T1, Menin/Histone-lysine N-methyltransferase 2A (Mus musculus); assay: Inhibition of menin-MLL interaction in MLL-AF9 transformed mouse bone marrow cells assessed as downregulation of Meis1 expression level at 0.12 to 0.5 uM after 6 days by qRT-PCR analysis; method in brief: as §4
Bone marrow cell = assay: Selectivity index, ratio of GI50 for Hoxa9/Meis1 transformed mouse bone marrow cells to GI50 for MLL-AF9 transformed mouse bone marrow cells; format: functional
Mus musculus [10] = assay: AUC in C57BL/6 mouse at 30 mg/kg, po after 24 hrs by LC-MS/MS analysis; format: ADME, organism-based; design: time < 24 hr, dose 30 mg/kg, route oral; conditions: in vivo; method in brief: as §2
HL-60 = assay: Growth inhibition of human HL60 after 7 days by MTT assay; format: functional; conditions: HL-60, 168 h; method in brief: as §1
[11] = molecular target: T1, Menin/Histone-lysine N-methyltransferase 2A (Mus musculus); assay: Inhibition of menin-MLL interaction in MLL-AF9 transformed mouse bone marrow cells assessed as induction of cell differentiation measured as decreased nuclei to cytoplasm ratio at 0.5 uM after 7 days by Cytospin/Wright-Giemsa staining assay; method in brief: as §3
Mus musculus [12] = assay: Tmax in C57BL/6 mouse plasma at 30 mg/kg, po after 24 hrs by LC-MS/MS analysis; format: ADME, organism-based; conditions: in vivo; method in brief: as §2
[13] = molecular target: Menin/Histone-lysine N-methyltransferase MLL (Homo sapiens, UniProt O00255); assay: Inhibition of menin-MLL interaction (unknown origin) after 1 hr by fluorescence polarization assay; format: protein assay
Mus musculus [14] = assay: Half life in C57BL/6 mouse at 15 mg/kg, iv after 24 hrs by LC-MS/MS analysis; format: ADME, organism-based; conditions: in vivo; method in brief: as §2
Mus musculus [15] = assay: Oral bioavailability in C57BL/6 mouse at 30 mg/kg after 24 hrs by LC-MS/MS analysis; format: ADME, organism-based; conditions: in vivo; method in brief: as §2
Mus musculus [16] = assay: AUC in C57BL/6 mouse at 15 mg/kg, iv after 24 hrs by LC-MS/MS analysis; format: ADME, organism-based; design: dose 15 mg/kg, time < 24 hr, route intravenous; conditions: in vivo; method in brief: as §2
[17] = molecular target: T1, Menin/Histone-lysine N-methyltransferase 2A (Mus musculus); assay: Inhibition of menin-MLL interaction in MLL-AF9 transformed mouse bone marrow cells assessed as induction of cell differentiation measured as upregulation of Itgam expression level at 0.12 to 0.5 uM after 6 days by qRT-PCR analysis; method in brief: as §4
[18] = molecular target: T1, Menin/Histone-lysine N-methyltransferase 2A (Mus musculus); assay: Inhibition of menin-MLL interaction in MLL-AF9 transformed mouse bone marrow cells assessed as induction of cell differentiation measured as highly vacuolated cytoplasm at 0.5 uM after 7 days by Cytospin/Wright-Giemsa staining assay; method in brief: as §3
MOLM-13 = assay: Growth inhibition of human MOLM13 after 7 days by MTT assay; format: functional; conditions: MOLM-13, 168 h; method in brief: as §1
Mus musculus [19] = assay: Toxicity in CB17 SCID mouse xenografted with human MV4-11 cells assessed as reduction in body weight at 45 mg/kg, ip qd administered for 2 weeks; format: organism-based; design: scale not given: the % may be the effect or the level left; conditions: in vivo, 336 h; method in brief: as §5
Menin = molecular target: T2, Menin (Homo sapiens, UniProt O00255); assay: Binding affinity to menin (unknown origin)
T2 sequence (O00255 whole entry): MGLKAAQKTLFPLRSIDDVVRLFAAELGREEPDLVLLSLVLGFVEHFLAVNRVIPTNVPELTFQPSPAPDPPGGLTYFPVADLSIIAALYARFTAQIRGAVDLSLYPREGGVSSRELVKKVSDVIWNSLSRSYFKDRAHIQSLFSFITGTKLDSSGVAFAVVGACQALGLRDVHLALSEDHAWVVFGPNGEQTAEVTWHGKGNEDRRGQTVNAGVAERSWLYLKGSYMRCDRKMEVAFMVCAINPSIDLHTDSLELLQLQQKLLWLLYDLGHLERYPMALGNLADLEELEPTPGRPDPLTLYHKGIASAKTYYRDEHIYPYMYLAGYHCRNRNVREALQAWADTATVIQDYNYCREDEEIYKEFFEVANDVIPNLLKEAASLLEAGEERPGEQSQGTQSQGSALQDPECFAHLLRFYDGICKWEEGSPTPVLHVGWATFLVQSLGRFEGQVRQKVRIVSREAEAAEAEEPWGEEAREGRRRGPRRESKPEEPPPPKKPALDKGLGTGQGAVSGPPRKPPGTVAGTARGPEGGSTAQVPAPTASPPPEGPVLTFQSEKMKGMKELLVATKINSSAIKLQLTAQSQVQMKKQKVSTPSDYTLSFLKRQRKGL

Mus musculus [20] = assay: Volume of distribution at steady state in C57BL/6 mouse at 15 mg/kg, iv after 24 hrs by LC-MS/MS analysis; format: ADME, organism-based; conditions: in vivo; method in brief: as §2

Compound: N#Cc1cc2cc(CN3CCC(Nc4ncnc5sc(CC(F)(F)F)cc45)CC3)c(O)cc2n1Cc1cn[nH]c1
- GI50 (MV4-11 [1]): 175 nM
- Cmax (Mus musculus [2]): 4572 ng/mL
- Drug metabolism (Plasma): metabolite_detected
- inhibition [3]: Active
- clearance [4]: 14 mL/min/kg
- GI50 [5]: 9000 nM
- inhibition [6]: 50%
- GI50 [7]: 83 nM
- inhibition in vivo at 45 mg/kg (MV4-11 [8]): 80%
- inhibition [9]: Active
- RatioGI50 (Bone marrow cell): 108
- AUC (Mus musculus [10]): 18090 ng·h/mL
- GI50 (HL-60): > 6000 nM
- inhibition [11]: Active
- Tmax (Mus musculus [12]): 2 h
- IC50 [13]: 21 nM
- t1/2 (Mus musculus [14]): 1.6 h
- F (Mus musculus [15]): 51%
- AUC (Mus musculus [16]): 17897 ng·h/mL
- inhibition [17]: Active
- inhibition [18]: Active
- GI50 (MOLM-13): 268 nM
- Activity (Mus musculus [19]): < 10%
- Kd (Menin): 6.5 nM
- Vdss (Mus musculus [20]): 2.347 L/kg
